From ChEMBL document CHEMBL4402517, “Rational modification of Mannich base-type derivatives as novel antichagasic compounds: Synthesis, in vitro and in vivo evaluation” (Bioorg Med Chem, 2019)
Calls of active or inactive are those of the source. The calls are words filed in the database; no cut-off is given here.

Tests used:
[1] = Selectivity index, ratio of IC50 for African green monkey Vero cells to IC50 for Trypanosoma cruzi MHOM/Pe/2011/Arequipa; DTU 5 amastigote forms; assay type: toxicity; conditions: read-out: Selectivity Index
Outline: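 Vero cells (1 × 10^4/well) were infected with trypomastigotes at MOI 10:1 for 24 h and washed with PBS. They were then exposed to 3.1–50 µM for 72 h at 37 °C in 5% CO2, and amastigotes were counted after Giemsa staining. Triplicates in two determinations; nonlinear regression.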

[2] = (§1) Toxicity in BALB/c mouse infected with Trypanosoma cruzi MHOM/Pe/2011/Arequipa;DTU 5 bloodstream trypomastigote assessed as decrease in serum urea level in acute phase at 20 mg/kg/day, po administered for 5 consecutive days starting from day 8 post infection and measured on day 100 post infection by biochemical analysis relative to control; assay type: organism-based; design: scale not given: the % may be the effect or the level left; conditions: in vivo
Outline: (§2)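 Female BALB/c mice (10–12 weeks, 14–20 g; groups of three) were infected i.p. with 5 × 10^5 Arequipa bloodstream trypomastigotes. Dosing was oral at 20 mg/kg/day for 5 days, from day 8 pi (acute) or day 70 pi (chronic), as a 2 mg/ml suspension in 5% DMSO/0.5% HPMC; controls received vehicle. Cyclophosphamide 200 mg/kg i.p. was given at day 80 pi. Serum was collected 2 days post-treatment and at necropsy by cardiac puncture and compared with infected untreated controls.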

[3] = as §1, with “change” for “decrease”, “aspartate aminotransferase” for “urea”, “assay” for “analysis”; assay type: organism-based; conditions: in vivo; outline: as §2
Trypanosoma cruzi [4] = test: Antitrypanosomal activity against Trypanosoma cruzi MHOM/Pe/2011/Arequipa;DTU 5 bloodstream trypomastigote infected in BALB/c mouse assessed as parasite-free oesophagus in acute phase at 20 mg/kg/day, po administered for 5 consecutive days starting from day 8 post infection followed by cyclophosphamide induced immunosuppression on day 80 post infection measured after day 100 post infection by PCR method relative to control; assay type: functional
Outline: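 Female BALB/c mice (10–12 weeks, three per group) were infected i.p. with 5 × 10^5 Arequipa bloodstream trypomastigotes. Dosing was oral, 20 mg/kg/day for 5 days, as a suspension in 5% DMSO/0.5% HPMC. Cyclophosphamide 200 mg/kg i.p. was given at day 80 pi. At necropsy (day 100) tissues were tested by PCR on the splice leader region (primers TC/TC1, 300 bp). Scored as x/3 mice positive.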

[5] = Genotoxicity in Salmonella typhimurium TA1535 harboring pSK1002 assessed as survival at 0.002 mg/ml in presence of Sprague-Dawley rat liver S9 fraction metabolic activation by SOS/umu assay relative to control; assay type: toxicity, subcellular; conditions: salmonella enterica subsp. enterica serovar typhimurium, read-out: Survival
Outline: (§3)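 Survival of S. typhimurium TA1535/pSK1002 exposed to a range of compound concentrations with or without S9 mix in 96-well format. Survival percentage measured as the cytotoxicity arm of the SOS/umu test. Concentrations with survival ≥80% are counted as non-cytotoxic.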

[6] = Genotoxicity in Salmonella typhimurium TA1535 harboring pSK1002 assessed as survival at 0.031 mg/ml in absence of Sprague-Dawley rat liver S9 fraction metabolic activation by SOS/umu assay relative to control; assay type: toxicity; conditions: salmonella enterica subsp. enterica serovar typhimurium, read-out: Survival; outline: as §3
[7] = Selectivity index, ratio of IC50 for African green monkey Vero cells to IC50 for Trypanosoma cruzi IRHOD/CO/2008/SN3;DTU 1; assay type: toxicity; conditions: read-out: Selectivity Index
Outline: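 SI = Vero IC50 / epimastigote IC50. Vero cells were grown in RPMI-1640 with 10% FBS, seeded at 0.8 × 10^4 cells/well, exposed to 10.0–200.0 µM for 72 h, then given MTT for 4 h. Epimastigotes were grown in MTL with 10% FBS at 28 °C, 5 × 10^5/mL, exposed to 6.3–50 µM for 48 h, then resazurin for 24 h (570/600 nm). IC50s came from nonlinear regression.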

[8] = Genotoxicity in Salmonella typhimurium TA1535 harboring pSK1002 assessed as umu gene induction at 0.125 mg/ml in absence of Sprague-Dawley rat liver S9 fraction metabolic activation by SOS/umu assay relative to control; assay type: toxicity; conditions: salmonella enterica subsp. enterica serovar typhimurium, read-out: FC
Outline: (§4)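 umu induction in S. typhimurium TA1535/pSK1002, with or without S9 mix, in 96-well format. β-galactosidase read colorimetrically with ONPG substrate. Output given as relative units and induction factor (IF). The run is valid if positive controls reach IF ≥2. A compound counts as genotoxic at IF ≥2 at a concentration giving ≥80% bacterial survival.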

[9] = Genotoxicity in Salmonella typhimurium TA1535 harboring pSK1002 assessed as survival at 0.002 mg/ml in absence of Sprague-Dawley rat liver S9 fraction metabolic activation by SOS/umu assay relative to control; assay type: toxicity; conditions: salmonella enterica subsp. enterica serovar typhimurium, read-out: Survival
Outline: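 Salmonella typhimurium TA1535/pSK1002 was exposed to compounds at several concentrations with or without S9 mix, and bacterial survival % was measured. β-galactosidase induction was measured colorimetrically with ONPG substrate. Genotoxicity was counted where IF ≥ 2 at ≥80% survival; runs were valid if positive controls reached IF ≥ 2.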

[10] = as §1, with “alkaline phosphatase” for “urea”; assay type: organism-based; design: scale not given: the % may be the effect or the level left; conditions: in vivo; outline: as §2
[11] = Genotoxicity in Salmonella typhimurium TA1535 harboring pSK1002 assessed as umu gene induction at 1 mg/ml in presence of Sprague-Dawley rat liver S9 fraction metabolic activation by SOS/umu assay relative to control; assay type: toxicity, subcellular; conditions: salmonella enterica subsp. enterica serovar typhimurium, read-out: FC; outline: as §4
[12] = Toxicity in BALB/c mouse infected with Trypanosoma cruzi MHOM/Pe/2011/Arequipa;DTU 5 bloodstream trypomastigote assessed as decrease in serum creatine kinase muscle to brain ratio level in chronic phase at 20 mg/kg/day, po administered for 5 consecutive days starting from day 70 post infection and measured at day 76 post infection relative to control; assay type: organism-based; design: scale not given: the % may be the effect or the level left; conditions: in vivo; outline: as §2
Trypanosoma cruzi [13] = test: Antitrypanosomal activity against Trypanosoma cruzi MHOM/Pe/2011/Arequipa;DTU 5 epimastigote assessed as effect on ethanol excretion at IC50 after 72 hrs by H NMR method relative to control; assay type: functional, organism-based
Outline: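 Cells were spun at 800 × g for 10 min and culture supernatants analysed by 1H NMR. Catabolite peaks were expressed as % variation versus untreated parasites.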

[14] = Genotoxicity in Salmonella typhimurium TA1535 harboring pSK1002 assessed as umu gene induction at 0.5 mg/ml in presence of Sprague-Dawley rat liver S9 fraction metabolic activation by SOS/umu assay relative to control; assay type: toxicity, subcellular; conditions: salmonella enterica subsp. enterica serovar typhimurium, read-out: FC; outline: as §4
Trypanosoma cruzi [15] = test: Trypanocidal activity against Trypanosoma cruzi trypomastigote form infected in African green monkey Vero cells assessed as ratio of infected cells at 25 uM measured after 72 hrs by Giemsa staining based assay relative to control; assay type: functional
Outline: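 Vero cells in RPMI with 10% heat-inactivated FBS, seeded at 1 × 10^4/well on coverslips for 24 h at 37 °C, 5% CO2. Infected with bloodstream trypomastigotes at MOI 10:1 for 24 h, then washed three times with PBS. Compounds added at 3.1–50 µM for 72 h. Infected cells counted after Giemsa staining. Triplicates, two separate determinations.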

[16] = Toxicity in BALB/c mouse infected with Trypanosoma cruzi MHOM/Pe/2011/Arequipa;DTU 5 bloodstream trypomastigotes assessed as decrease in serum alkaline phosphatase level in chronic phase at 20 mg/kg/day, po administered for 5 consecutive days starting from day 70 post infection measured on day 100 post infection relative to control; assay type: organism-based; design: scale not given: the % may be the effect or the level left; conditions: in vivo; outline: as §2

SMILES | selectivity ratio [1] | Activity [2] | Activity [3] [%] | Activity (Trypanosoma cruzi [4]) [%] | viability at 0.002 mg/ml [5] [%] | viability at 0.031 mg/ml [6] [%] | selectivity ratio [7] | fold induction at 0.125 mg/ml [8] | viability at 0.002 mg/ml [9] [%] | Activity [10] | fold induction at 1 mg/ml [11] | Activity [12] | Activity (Trypanosoma cruzi [13]) | fold induction at 0.5 mg/ml [14] | Ratio (Trypanosoma cruzi [15]) [%] | Activity [16]
O=C(CCN1CCN(c2ccc(Cl)cc2)CC1)c1ccc(O)cc1 | 20.4 | <= 10% | > 10 | 50 | 111 | 107 | 8.6 | 0.45 | 109 | <= 10% | 0.38 | <= 30% | Active | 0.46 | 19 | 
O=C(Cn1ccnc1[N+](=O)[O-])NCc1ccccc1 [BENZNIDAZOLE] | > 67.2 | <= 20% |  | 25 |  |  | > 13.1 |  |  |  |  | <= 30% | Active |  | 18 | <= 10%
O=C(CCN1CCN(c2ccc(C(F)(F)F)cc2)CC1)c1ccc(O)cc1 | 17.4 |  | > 10 | 13 | 108 | 112 | 8.5 | 0.7 | 116 | <= 30% | 0.37 | <= 30% | Active | 0.74 |  | <= 30%
